This note sets out measurements from ChEMBL document CHEMBL3414433, “Discovery and profiling of a selective and efficacious Syk inhibitor” (J Med Chem, 2015).

Data set [1] concerns Rattus norvegicus. In words: Antiarthritic activity in Lewis rat collagen-induced arthritis model assessed as reduction of joint damage/erosions in hind paw at 3 to 30 mg/kg, po qd administered on day 15 post immunization measured after day 28 by Giemsa/safranin O staining-based assay. The format is functional, organism-based. The method, boiled down: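 Female Lewis rats (140−160 g), arthritis induced by porcine collagen immunization (day 0) and boost (day 7); rats with swollen joints randomized, dosed orally once daily from day 15 to day 28. Hind paws taken on day 28, fixed in 10% buffered formalin for 48 h, decalcified over 16 days, paraffin-embedded; 3 μm sections stained with Giemsa and safranin O and scored.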

Data set [2] concerns Rattus norvegicus. Briefly: Antiarthritic activity in Lewis rat collagen-induced arthritis model assessed as reversal of paw swelling at 3 to 30 mg/kg, po qd administered on day 15 post immunization measured after day 28. The format is functional, organism-based. The method, boiled down:
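Collagen arthritis in female Lewis rats (porcine collagen day 0, boost day 7); swollen-joint rats randomized and given oral doses of 3, 10 or 30 mg/kg once daily, days 15–28. Swelling scored visually three times a week, per paw 0−3 metatarsal plus 0−3 ankle, composite 0−12 per rat; group means calculated.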

Data set [3] has as its target Tyrosine-protein kinase SYK (Homo sapiens, UniProt P43405).
Data set [4] deals with T1, Tyrosine-protein kinase ZAP-70 (Homo sapiens, UniProt P43403).
T1 sequence (P43403 whole entry): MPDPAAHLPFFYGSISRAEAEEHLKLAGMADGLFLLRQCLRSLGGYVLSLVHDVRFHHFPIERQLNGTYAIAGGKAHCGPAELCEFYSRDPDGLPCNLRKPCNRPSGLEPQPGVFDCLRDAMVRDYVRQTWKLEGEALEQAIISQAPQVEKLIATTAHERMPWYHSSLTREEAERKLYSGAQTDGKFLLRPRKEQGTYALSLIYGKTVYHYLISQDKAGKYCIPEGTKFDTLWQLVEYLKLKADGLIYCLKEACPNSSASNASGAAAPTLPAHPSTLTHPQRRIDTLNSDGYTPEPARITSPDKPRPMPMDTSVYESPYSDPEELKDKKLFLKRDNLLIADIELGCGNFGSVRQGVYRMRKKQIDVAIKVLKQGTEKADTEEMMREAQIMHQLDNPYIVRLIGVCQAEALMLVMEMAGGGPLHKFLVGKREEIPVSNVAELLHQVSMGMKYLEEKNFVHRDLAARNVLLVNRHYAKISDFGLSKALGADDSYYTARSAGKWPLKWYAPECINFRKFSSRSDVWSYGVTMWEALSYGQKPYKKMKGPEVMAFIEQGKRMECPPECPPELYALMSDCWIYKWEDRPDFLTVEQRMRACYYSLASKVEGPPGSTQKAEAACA
In words: Inhibition of human ZAP70.

In a further data set the test system is Canis familiaris. In words: Dose normalized AUC in Beagle dog at 0.3 mg/kg, po. The format is ADME, organism-based, Canis lupus familiaris. On the set-up: dose 0.3 mg/kg, route oral. Conditions: in vivo. The method, boiled down:
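One-in-one dosing in Beagle dogs: i.v. 0.1 mg/kg in NMP/PEG200 (3:7); p.o. 0.3 mg/kg in MC/water (0.5:99.5). Exposure values dose normalized.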

The target in data set [5] is Tyrosine-protein kinase JAK2 (Homo sapiens, UniProt O60674). In words: Competitive binding affinity to human JAK2.
Data set [6] deals with T1, Tyrosine-protein kinase ZAP-70. Briefly: Competitive binding affinity to human ZAP70.
In data set [7] the target is T2, Tyrosine-protein kinase Mer (Homo sapiens, UniProt Q12866).
T2 sequence (Q12866 whole entry): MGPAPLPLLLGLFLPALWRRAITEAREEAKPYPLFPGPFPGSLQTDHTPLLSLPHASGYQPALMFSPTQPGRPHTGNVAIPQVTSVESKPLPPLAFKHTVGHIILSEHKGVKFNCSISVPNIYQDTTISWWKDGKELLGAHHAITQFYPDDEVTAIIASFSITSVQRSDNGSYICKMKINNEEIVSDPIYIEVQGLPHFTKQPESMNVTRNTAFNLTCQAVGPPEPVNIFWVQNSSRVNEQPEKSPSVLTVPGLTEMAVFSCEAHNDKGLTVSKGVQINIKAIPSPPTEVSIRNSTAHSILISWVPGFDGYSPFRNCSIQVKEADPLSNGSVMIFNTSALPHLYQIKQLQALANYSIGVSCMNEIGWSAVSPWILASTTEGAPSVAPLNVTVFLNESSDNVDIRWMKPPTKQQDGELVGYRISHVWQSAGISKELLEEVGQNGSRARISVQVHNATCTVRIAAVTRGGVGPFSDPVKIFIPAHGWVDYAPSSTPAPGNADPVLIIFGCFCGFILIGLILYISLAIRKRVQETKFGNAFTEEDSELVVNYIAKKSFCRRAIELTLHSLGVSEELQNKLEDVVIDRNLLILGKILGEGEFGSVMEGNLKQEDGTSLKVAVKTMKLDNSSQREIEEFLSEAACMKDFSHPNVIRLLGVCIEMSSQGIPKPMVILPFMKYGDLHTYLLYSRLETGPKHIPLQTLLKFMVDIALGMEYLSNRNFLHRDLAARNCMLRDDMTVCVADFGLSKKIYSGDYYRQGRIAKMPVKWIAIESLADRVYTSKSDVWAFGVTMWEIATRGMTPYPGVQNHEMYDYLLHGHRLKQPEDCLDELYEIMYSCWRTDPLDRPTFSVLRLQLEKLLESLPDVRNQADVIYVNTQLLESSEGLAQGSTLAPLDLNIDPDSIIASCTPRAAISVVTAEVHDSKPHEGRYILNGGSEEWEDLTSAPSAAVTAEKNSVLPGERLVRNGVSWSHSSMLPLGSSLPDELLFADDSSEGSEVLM
In words: Competitive binding affinity to human MERTK.

Active and inactive are the calls of the source. No cut-off for these calls is given here.

Tyrosine-protein kinase JAK2, sequence (O60674 whole entry): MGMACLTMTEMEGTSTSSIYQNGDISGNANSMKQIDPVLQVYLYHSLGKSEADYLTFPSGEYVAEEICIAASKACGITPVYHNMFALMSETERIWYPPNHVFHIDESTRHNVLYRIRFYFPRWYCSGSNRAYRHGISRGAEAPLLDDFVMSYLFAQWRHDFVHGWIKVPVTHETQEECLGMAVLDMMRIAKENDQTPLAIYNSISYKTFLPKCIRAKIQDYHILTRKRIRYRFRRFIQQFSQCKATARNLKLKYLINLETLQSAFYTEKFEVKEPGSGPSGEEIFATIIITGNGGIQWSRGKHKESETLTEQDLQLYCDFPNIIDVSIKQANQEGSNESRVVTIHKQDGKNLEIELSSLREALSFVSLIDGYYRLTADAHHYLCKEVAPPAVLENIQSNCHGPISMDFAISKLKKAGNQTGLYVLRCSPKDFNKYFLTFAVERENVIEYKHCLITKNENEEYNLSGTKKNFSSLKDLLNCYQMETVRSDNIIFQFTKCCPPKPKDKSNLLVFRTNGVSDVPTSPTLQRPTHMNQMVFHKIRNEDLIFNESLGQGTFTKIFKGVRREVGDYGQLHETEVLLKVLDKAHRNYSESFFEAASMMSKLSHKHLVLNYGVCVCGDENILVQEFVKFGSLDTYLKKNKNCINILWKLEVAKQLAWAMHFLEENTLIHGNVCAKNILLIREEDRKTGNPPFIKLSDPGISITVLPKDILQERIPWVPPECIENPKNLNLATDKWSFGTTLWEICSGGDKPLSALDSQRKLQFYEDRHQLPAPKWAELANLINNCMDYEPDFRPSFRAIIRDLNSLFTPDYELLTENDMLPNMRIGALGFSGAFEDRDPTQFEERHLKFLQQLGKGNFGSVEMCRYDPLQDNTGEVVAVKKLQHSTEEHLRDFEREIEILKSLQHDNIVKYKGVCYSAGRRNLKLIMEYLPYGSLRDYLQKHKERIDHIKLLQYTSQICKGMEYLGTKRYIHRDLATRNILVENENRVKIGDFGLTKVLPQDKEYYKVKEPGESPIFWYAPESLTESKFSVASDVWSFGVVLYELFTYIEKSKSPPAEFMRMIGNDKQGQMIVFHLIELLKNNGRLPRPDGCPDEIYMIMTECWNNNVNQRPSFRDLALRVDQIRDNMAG

Usually IC50 stands for the concentration that inhibits the measured activity by half. The low end stands for greater potency, the high end for weaker potency. Broadly, the Kd is the constant that tells how readily two partners part at equilibrium. Lower therefore signals tighter binding. With `NC(=O)c1nnc(N[C@@H]2CCCC[C@@H]2N)nc1Nc1cccc2cc[nH]c12`, the outcome in the data set with Rattus norvegicus [1] and in the data set on Rattus norvegicus [2] was Active. Moreover, the IC50 in data set [3] came to 35 nM; in data set [4] it was 251 nM. In the data set with Canis familiaris, this compound displayed an AUC/dose of 1836 nM·h. For the same compound, the Kd in data set [5] is 53 nM; in data set [6] it was 65 nM; in data set [7] it was 150 nM.
